Laboratory results: ChEMBL document CHEMBL4706600, “Synthesis, molecular modeling, in vivo study and anticancer activity against prostate cancer of (+) (S)-naproxen derivatives” (Eur J Med Chem, 2020)
The source made the active and inactive calls. The rule behind the calls is not given here.

Key:
DU-145 = assay: Cytotoxicity against human DU-145 cells assessed as reduction in cell viability by […]; assay type: functional, cell-based
Summary of the method: (§1)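 Growth of PC-3, DU-145 and LNCaP prostate cancer lines read by MTS tetrazolium proliferation assay. Cisplatin served as the positive reference standard.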

PC-3 = assay: Cytotoxicity against human PC-3 cells assessed as reduction in cell viability by […]; assay type: functional, cell-based; summary of the method: as §1
LNCaP [1] = assay: Cytotoxicity against human LNCaP cells assessed as reduction in cell viability by […]; assay type: functional, cell-based; summary of the method: as §1
[2] = biological target: Methionine aminopeptidase 2 (Homo sapiens) (UniProt P50579); assay: Inhibition of MetAP2 in human LNCaP cells assessed as reduction in JNK/MAPK phosphorylation at 5 to 20 uM incubated upto 120 mins by Western blot analysis; assay type: cell-based; settings: dose 5-20 µM, time min <=120
Summary of the method: (§2)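 LNCaP cells (1×10^6 per well, n = 3) plated in phenol-red-free RPMI-1640 with 1% FBS for 24 h, then exposed at 5 and 20 µM for 0, 15, 60 and 120 min. Lysates were assayed for total protein, and phosphorylated AKT, ERK, p38 and JNK were detected by Western blot.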
Target sequence in this assay (P50579 2-478 limits assumed): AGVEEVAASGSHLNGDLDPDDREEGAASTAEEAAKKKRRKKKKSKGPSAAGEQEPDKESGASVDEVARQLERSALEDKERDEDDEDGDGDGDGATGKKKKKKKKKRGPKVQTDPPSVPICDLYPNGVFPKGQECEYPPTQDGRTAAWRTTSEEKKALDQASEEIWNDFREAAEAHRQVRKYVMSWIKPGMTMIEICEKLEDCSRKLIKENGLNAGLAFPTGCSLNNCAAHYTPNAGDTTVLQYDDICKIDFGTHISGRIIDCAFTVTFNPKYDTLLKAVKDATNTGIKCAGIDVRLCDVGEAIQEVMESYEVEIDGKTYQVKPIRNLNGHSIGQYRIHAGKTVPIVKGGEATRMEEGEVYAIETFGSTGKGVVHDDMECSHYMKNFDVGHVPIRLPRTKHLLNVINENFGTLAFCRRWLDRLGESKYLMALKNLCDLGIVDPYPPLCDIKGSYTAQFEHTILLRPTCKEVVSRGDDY

[3] = biological target: Methionine aminopeptidase 2 (Homo sapiens) (UniProt P50579); assay: Inhibition of MetAP2 in human LNCaP cells assessed as reduction in AKT phosphorylation at 5 to 20 uM incubated upto 120 mins by Western blot analysis; assay type: cell-based; settings: dose 5-20 µM, time min <=120; summary of the method: as §2
Target sequence in this assay (P50579 2-478 limits assumed): as above

[4] = biological target: Methionine aminopeptidase 2 (Homo sapiens) (UniProt P50579); assay: Inhibition of MetAP2 in human LNCaP cells assessed as reduction in ERK/MAPK phosphorylation at 5 to 20 uM incubated upto 120 mins by Western blot analysis; assay type: cell-based; settings: dose 5-20 µM, time min <=120; summary of the method: as §2
Target sequence in this assay (P50579 2-478 limits assumed): as above

[5] = biological target: Methionine aminopeptidase 2 (Homo sapiens) (UniProt P50579); assay: Inhibition of MetAP2 in human LNCaP cells assessed as reduction in P28/MAPK phosphorylation at 5 to 20 uM incubated upto 120 mins by Western blot analysis; assay type: cell-based; settings: dose 5-20 µM; summary of the method: as §2
Target sequence in this assay (P50579 2-478 limits assumed): as above

[6] = Toxicity in mouse assessed as effect on phosphate level measured after 3 days by blood analyser(reference value: 10.07+/- 1.06 mg/dl); assay type: tissue-based; settings: 72 h, time 3 day
LNCaP [7] = assay: Antitumor activity against human LNCaP cells xenografted in mouse assessed as decrease in ROI of cancer tissue at 0.27 mg measured after 15 days by IVIS image analysis; assay type: functional; settings: time 15 day
Summary of the method: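 LNCaP cells (5×10^6–6×10^6 cells/100 µL) injected subcutaneously into male nude mice; treatment given over 15 days, with controls receiving saline intraperitoneally every 4 days. Cancerous tissue visualized by in vivo imaging (IVIS).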

LNCaP [8] = assay: Induction of apoptosis in human LNCAP cells assessed as down regulation of Bcl-2 expression upto 20 uM measured after 6 hrs by Rt-PCR; assay type: functional, cell-based; settings: dose microM <=20, time 6.0 hrs
LNCaP [9] = assay: Induction of apoptosis in human LNCAP cells assessed as up regulation of Bax expression upto 20 uM measured after 6 hrs by Rt-PCR; assay type: functional, cell-based; settings: dose microM <=20, time 6.0 hrs, TDE = time-dependent effect
[10] = Toxicity in mouse assessed as effect on globulin level measured after 3 days by blood analyser(reference value: 3.17+/-0.31 g/dl); assay type: tissue-based; settings: 72 h, time 3 day
[11] = Toxicity in mouse assessed as effect on alkaline phosphatase level measured after 3 days by blood analyser(reference value: 144.50+/- 83.5 u/l); assay type: tissue-based; settings: 72 h, time 3 day
[12] = Toxicity in mouse assessed as effect on sodium level measured after 3 days by blood analyser(reference value: 148.33+/-1.89 mmol/l); assay type: tissue-based; settings: 72 h, time 3 day
[13] = biological target: Methionine aminopeptidase 2 (Homo sapiens) (UniProt P50579); assay: Inhibition of MetAP2 (unknown origin) incubated measured at 12.5 to 200 uM for 30 mins by spectrophotometric analysis; settings: dose 12.5-200 µM
Target sequence in this assay (P50579 whole entry, looked up): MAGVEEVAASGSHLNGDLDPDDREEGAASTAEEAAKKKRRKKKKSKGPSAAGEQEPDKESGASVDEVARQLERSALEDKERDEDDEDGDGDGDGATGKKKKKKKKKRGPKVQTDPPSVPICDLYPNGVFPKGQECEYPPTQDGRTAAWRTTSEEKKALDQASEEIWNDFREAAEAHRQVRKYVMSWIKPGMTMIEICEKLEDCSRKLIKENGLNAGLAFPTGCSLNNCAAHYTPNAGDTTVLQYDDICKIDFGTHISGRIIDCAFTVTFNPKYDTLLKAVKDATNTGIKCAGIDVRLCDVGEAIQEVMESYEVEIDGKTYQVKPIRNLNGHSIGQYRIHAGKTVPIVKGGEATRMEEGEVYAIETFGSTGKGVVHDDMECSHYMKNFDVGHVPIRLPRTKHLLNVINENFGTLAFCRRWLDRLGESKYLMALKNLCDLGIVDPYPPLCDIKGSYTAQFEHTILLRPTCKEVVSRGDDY

[14] = Toxicity in mouse assessed as effect on total protein level measured after 3 days by blood analyser(reference value: 5.7+/-0.4 g/dl); assay type: tissue-based; settings: 72 h, time 3 day
[15] = Toxicity in mouse assessed as effect on alanine transaminase level measured after 3 days by blood analyser(reference value: 679.50+/- 71.5 u/l); assay type: tissue-based; settings: 72 h, time 3 day
[16] = Toxicity in mouse assessed as effect on total bilirubin level measured after 3 days by blood analyser(reference value: 0.27+/- 0.05 mg/dl); assay type: tissue-based; settings: 72 h, time 3 day
LNCaP [17] = assay: Induction of apoptosis in human LNCAP cells assessed as up regulation of Caspase 9 expression upto 20 uM measured after 6 hrs by Rt-PCR; assay type: functional, cell-based; settings: dose microM <=20, time 6.0 hrs, TDE = time-dependent effect
[18] = Toxicity in mouse assessed as effect on blood urea nitrogen level measured after 3 days by blood analyser(reference value: 27+/- 2.6 mg/dl); settings: in vivo, 72 h, time 3 day
[19] = Toxicity in mouse assessed as effect on glucose level measured after 3 days by blood analyser(reference value: 192+/- 33 mg/dl); assay type: tissue-based; settings: 72 h, time 3 day
[20] = Toxicity in mouse assessed as effect on potassium level measured after 3 days by blood analyser(reference value: 10.7+/-2.2 mmol/l); assay type: tissue-based; settings: 72 h, time 3 day
[21] = Toxicity in mouse assessed as effect on keratin level measured after 3 days by blood analyser(reference value: 0.2+/- 0.07 mg/dl); assay type: tissue-based; settings: 72 h, time 3 day
[22] = Toxicity in mouse assessed as effect on albumin level measured after 15 days by blood analyser(reference value: 2.6+/- 0.36 g/dl); settings: 360 h
LNCaP [23] = assay: Induction of apoptosis in human LNCAP cells assessed as up regulation of Caspase 3 expression upto 20 uM measured after 6 hrs by Rt-PCR; assay type: functional, cell-based; settings: dose microM <=20, time 6.0 hrs, TDE = time-dependent effect

With COc1ccc2cc([C@H](C)C(=O)NNC(=S)Nc3ccc(C(F)(F)F)cc3)ccc2c1 the IC50 (DU-145) was 62.2 µM, the IC50 (PC-3) was 64.3 µM and the IC50 (LNCaP [1]) was 92.8 µM.
COc1ccc2cc([C@H](C)c3nnc(SCc4ccc(C)cc4)n3-c3ccc(Cl)cc3)ccc2c1 gave an IC50 (DU-145) of 18.8 µM, an IC50 (PC-3) of 8.4 µM and an IC50 (LNCaP [1]) of 52.2 µM.
Work on COc1ccc2cc([C@H](C)c3nnc(SCc4ccc(F)cc4)n3-c3ccc(F)cc3)ccc2c1 yielded an IC50 (DU-145) of 60.2 µM, an IC50 (PC-3) greater than 400 µM and an IC50 (LNCaP [1]) of 104 µM.
COc1ccc2cc([C@H](C)c3nnc(SCc4ccccc4)n3-c3ccc(Cl)cc3)ccc2c1 gave an IC50 (DU-145) of 35.8 µM, an IC50 (PC-3) of 14.2 µM and an IC50 (LNCaP [1]) of 50.4 µM.
Compound COc1ccc2cc([C@H](C)c3nnc(SCc4ccc(Cl)cc4)n3-c3ccc(F)cc3)ccc2c1 has an IC50 (DU-145) of 57.4 µM, an IC50 (PC-3) greater than 400 µM and an IC50 (LNCaP [1]) greater than 400 µM.
For COc1ccc(CSc2nnc([C@@H](C)c3ccc4cc(OC)ccc4c3)n2-c2ccc(F)cc2)cc1, the IC50 (DU-145) was greater than 400 µM, the inhibition [2] was “inactive” and the inhibition [3] was “inactive”. The IC50 (PC-3) was greater than 400 µM, the inhibition [4] was “inactive” and the inhibition ([5]; time min <=120, in the assay text read “P38/MAPK” for “P28/MAPK”) was “inactive”. For the same compound, the IC50 (LNCaP [1]) was 22.8 µM.
COc1ccc2cc([C@H](C)c3nnc(SCc4c(Cl)cccc4Cl)n3-c3cccc(Cl)c3)ccc2c1 showed an IC50 (DU-145) greater than 400 µM, an IC50 (PC-3) of 165 µM and an IC50 (LNCaP [1]) of 73.7 µM.
For COc1ccc2cc([C@H](C)c3nnc(SCc4c(C)cc(C)cc4C)n3-c3ccc(F)cc3)ccc2c1, the IC50 (DU-145) was 10.2 µM, the Activity [6] was 7.15 mg/dL and the “inhibition (INH)” value (LNCaP [7]) was 55%. For the same compound, the Activity (LNCaP [8]) was “Active”, the Activity (LNCaP [9]) was “Tde” and the Activity [10] was 3.6 g/dL. For the same compound, the inhibition [2] was “Active”, the inhibition [3] was “Active” and the IC50 (PC-3) was 43.3 µM. The Activity [11] was 58 U/L, the Activity [12] was 137.5 mmol/L and the inhibition [13] was “Active”. The inhibition [4] was “Active”, the Activity [14] was 5.3 g/dL and the Activity [15] was 64.5 U/L. For the same compound, the inhibition ([5]; time min <=120) was “Active”, the Activity [16] was 0.3 mg/dL and the IC50 (LNCaP [1]) was 2.21 µM. The Activity (LNCaP [17]) was “Tde”, the Activity [18] was 21.5 mg/dL and the Activity [19] was 154 mg/dL. For the same compound, the Activity [20] was 5.6 mmol/L, the Activity [21] was 0.25 mg/dL and the Activity [22] was 1.25 g/dL. For the same compound, the Activity (LNCaP [23]) was “Tde”.
In the case of COc1ccc(CSc2nnc([C@@H](C)c3ccc4cc(OC)ccc4c3)n2-c2ccc(Cl)cc2)cc1, the IC50 (DU-145) is reported as 72.6 µM, the IC50 (PC-3) is reported as greater than 400 µM and the IC50 (LNCaP [1]) is reported as greater than 400 µM.
For COc1ccc2cc([C@H](C)c3nnc(SCc4c(Cl)cccc4Cl)n3-c3ccc(Cl)cc3)ccc2c1, the IC50 (DU-145) was 36.1 µM, the IC50 (PC-3) was 34.7 µM and the IC50 (LNCaP [1]) was greater than 400 µM.
With COc1ccc2cc([C@H](C)c3nnc(SCc4ccc(Cl)cc4)n3-c3ccc(Cl)cc3)ccc2c1 the IC50 (DU-145) was 109 µM, the IC50 (PC-3) was 5.8 µM and the IC50 (LNCaP [1]) was 110 µM.
For COc1cccc(CSc2nnc([C@@H](C)c3ccc4cc(OC)ccc4c3)n2-c2ccc(F)cc2)c1, the IC50 (DU-145) was 19.2 µM, the IC50 (PC-3) was 211 µM and the IC50 (LNCaP [1]) was 14.5 µM.
Compound COc1ccc2cc([C@H](C)c3nnc(SCc4c(Cl)cccc4Cl)n3-c3ccc(F)cc3)ccc2c1 has an IC50 (DU-145) of 12.2 µM, an IC50 (PC-3) of 216 µM and an IC50 (LNCaP [1]) of 12.2 µM.
COc1ccc2cc([C@H](C)c3nnc(SCc4c(C)cc(C)cc4C)n3-c3cccc(Cl)c3)ccc2c1 gave an IC50 (DU-145) of 93.3 µM, an IC50 (PC-3) of 16.3 µM and an IC50 (LNCaP [1]) greater than 400 µM.
Compound COc1cccc(CSc2nnc([C@@H](C)c3ccc4cc(OC)ccc4c3)n2-c2ccc(Cl)cc2)c1 has an IC50 (DU-145) greater than 400 µM, an IC50 (PC-3) of 138 µM and an IC50 (LNCaP [1]) of 162 µM.
With COc1ccc2cc([C@H](C)c3nnc(SCc4ccc(F)cc4)n3-c3ccc(Cl)cc3)ccc2c1 the IC50 (DU-145) was 33.6 µM, the IC50 (PC-3) was 10.8 µM and the IC50 (LNCaP [1]) was 33.9 µM.
With COc1ccc2cc([C@H](C)c3nnc(SCc4ccc(C)cc4)n3-c3ccc(F)cc3)ccc2c1 the IC50 (DU-145) was 44.3 µM, the IC50 (PC-3) was 229 µM and the IC50 (LNCaP [1]) was greater than 400 µM.
